pEC50, pKi: −log10 of the molar value.
What was measured:
[1] = biological target: T1, Melanocyte-stimulating hormone receptor (Homo sapiens, UniProt Q01726); experiment: Displacement of europium labeled NDP-alpha-MSH from human MC1 receptor expressed in HEK293 cells; format: cell-based
Procedure, shortened: (§1)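 HEK293 cells stably transfected with each human receptor subtype; competing unlabeled ligands displace a constant concentration of europium-labeled NDP-α-MSH, read by time-resolved fluorometry; IC50 and Ki calculated.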

Melanocortin receptor 3 [2] = biological target: T2, Melanocortin receptor 3 (Homo sapiens, UniProt P41968); experiment: Displacement of europium labeled NDP-alpha-MSH from human MC3 receptor expressed in HEK293 cells; format: cell-based; procedure, shortened: as §1
T2 sequence (P41968 whole entry): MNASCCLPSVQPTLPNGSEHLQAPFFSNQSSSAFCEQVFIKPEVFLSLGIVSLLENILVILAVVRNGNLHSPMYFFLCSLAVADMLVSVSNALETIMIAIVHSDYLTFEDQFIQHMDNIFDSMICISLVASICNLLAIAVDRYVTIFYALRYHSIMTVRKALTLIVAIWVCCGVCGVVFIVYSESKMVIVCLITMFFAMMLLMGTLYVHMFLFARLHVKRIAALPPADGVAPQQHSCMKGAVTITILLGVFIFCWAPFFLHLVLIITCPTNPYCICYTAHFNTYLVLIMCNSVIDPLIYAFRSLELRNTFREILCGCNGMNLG

Melanocortin receptor 4 [3] = biological target: T3, Melanocortin receptor 4 (Homo sapiens, UniProt P32245); experiment: Displacement of europium labeled NDP-alpha-MSH from human MC4 receptor expressed in HEK293 cells; format: cell-based; procedure, shortened: as §1
T3 sequence (P32245 whole entry): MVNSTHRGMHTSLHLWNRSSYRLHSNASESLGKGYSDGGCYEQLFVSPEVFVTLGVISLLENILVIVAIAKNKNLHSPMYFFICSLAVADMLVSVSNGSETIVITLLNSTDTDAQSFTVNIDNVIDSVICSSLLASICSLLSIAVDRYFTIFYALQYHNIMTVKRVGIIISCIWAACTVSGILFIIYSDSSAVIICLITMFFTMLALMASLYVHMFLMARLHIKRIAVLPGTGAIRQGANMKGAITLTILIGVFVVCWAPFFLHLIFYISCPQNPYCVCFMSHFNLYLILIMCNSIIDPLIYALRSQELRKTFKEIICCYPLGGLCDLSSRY

[4] = biological target: T1, Melanocyte-stimulating hormone receptor; experiment: Agonist activity at human MC1 receptor expressed in HEK293 cells; format: functional, cell-based
Procedure, shortened: (§2)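 HEK293 cells stably transfected with the receptor subtype and a CRE-luciferase reporter; cells assayed in 96-well format for luciferase activity. Response expressed as percent of maximal activity (Emax) of NDP-MSH (MT-I) reference agonist.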

Melanocortin receptor 3 [5] = biological target: T2, Melanocortin receptor 3; experiment: Agonist activity at human MC3 receptor expressed in HEK293 cells; format: functional, cell-based; procedure, shortened: as §2
Melanocortin receptor 4 [6] = biological target: T3, Melanocortin receptor 4; experiment: Agonist activity at human MC4 receptor expressed in HEK293 cells; format: functional, cell-based; procedure, shortened: as §2

T1 sequence (Q01726 whole entry): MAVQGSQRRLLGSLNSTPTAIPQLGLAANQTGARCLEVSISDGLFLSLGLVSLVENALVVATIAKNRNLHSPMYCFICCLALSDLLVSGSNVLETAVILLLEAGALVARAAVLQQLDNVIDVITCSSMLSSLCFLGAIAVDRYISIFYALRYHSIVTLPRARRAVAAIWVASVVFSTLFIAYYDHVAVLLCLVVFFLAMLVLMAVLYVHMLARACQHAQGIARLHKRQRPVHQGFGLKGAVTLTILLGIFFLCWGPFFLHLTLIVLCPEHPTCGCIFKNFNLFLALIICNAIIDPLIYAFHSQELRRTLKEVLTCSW

pKi [1] | pKi (Melanocortin receptor 3 [2]) | pKi (Melanocortin receptor 4 [3]) | pEC50 [4] | pEC50 (Melanocortin receptor 3 [5]) | pEC50 (Melanocortin receptor 4 [6]) | Compound
< 4.00 | < 4.00 | < 4.00 | < 4.30 | < 4.00 | < 4.00 | NC(N)=NCCC[C@@H](CN1CCCCC1)NC(=O)[C@H](N)Cc1ccc(F)cc1
< 5.00 | 5.64 | 7.64 | 5.70 | 6.64 | 7.80 | N[C@H](Cc1ccc(Cl)cc1)C(=O)N1CCC(Cn2cncn2)(C2CCCCC2)CC1
< 4.60 | 5.35 | < 4.30 | < 4.60 | < 4.30 | < 4.60 | N[C@H](Cc1ccc(F)cc1)C(=O)NCCC(Cn1cncn1)C1CCCCC1 (some centres undefined)

Continued, compound first:

Compound | pKi [1] | pKi (Melanocortin receptor 3 [2]) | pKi (Melanocortin receptor 4 [3]) | pEC50 [4] | pEC50 (Melanocortin receptor 3 [5]) | pEC50 (Melanocortin receptor 4 [6])
N=C(N)NCCC[C@H](NC(=O)[C@H](N)Cc1ccc(F)cc1)C(=O)N1CCCCC1 | < 4.00 | < 4.00 | < 4.60 | < 4.30 | < 4.60 | < 4.30
N=C(N)NCCC[C@H](CC1CCCCC1)NC(=O)[C@H](N)Cc1ccc(F)cc1 |  | 5.04 | 5.17 | < 4.60 | < 4.82 | < 4.30
NC(N)=NCCC[C@H](Cc1ccccc1)NC(=O)[C@H](N)Cc1ccc(F)cc1 | < 4.60 | 5.46 | 5.38 |  | < 4.00 | < 4.00

Reference: ChEMBL document CHEMBL1142292, “Synthesis and biological activity of novel peptide mimetics as melanocortin receptor agonists” (Bioorg Med Chem Lett, 2008)
